In ChEMBL document CHEMBL1146456, “Africane-type sesquiterpenoids from the Argentine liverwort Porella swartziana and their antibacterial activity” (J Nat Prod, 2004) one finds Activity data, which are given here for nine compounds.

Assay [1] has as its system Staphylococcus aureus. The assay can be described thus: Antibacterial activity against Staphylococcus aureus F7 at below 625 ug/mL after 24 hrs by broth microdilution method. It is filed as functional, organism-based. Summed up: (§1)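 Broth microdilution in LAPTg medium (pH 6.8). Inoculum set to 0.5 McFarland (10⁸ CFU/mL), then diluted to 10⁵ CFU/mL and confirmed by plate counts. Added to 0.1 mL broth containing compound over 5000 to 156.2 µg/mL, with DMSO as solvent. Incubated 24 h at 37 °C. MIC taken as the lowest concentration with no visible growth.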
A general note: In broth dilution the organism is exposed to a series of concentrations in liquid medium.

Assay [2] concerns Staphylococcus aureus. The assay can be described thus: Antibacterial activity against Staphylococcus aureus ATCC 6538 P at below 625 ug/mL after 24 hrs by broth microdilution method. It is filed as functional, organism-based. The method in brief: as §1

Structures are written as SMILES. Activity calls are given as the source filed them. No cut-off for these calls is given here.

`CC1(C)C[C@H]2C[C@@]2(C)C2=CC(=O)[C@@]3(C)O[C@@]23C1`: the result in assay [1] and in assay [2] was inactive.
As to `C[C@H]1C(=O)C=C2[C@H]1CC(C)(C)C[C@H]1C[C@@]21C`, the result in assay [1] and in assay [2] was inactive.
Consider `CC1(C)S[C@@H]2[C@H](NC(=O)Cc3ccccc3)C(=O)N2[C@H]1C(=O)O`, for which the result in assay [1] and in assay [2] was Active.
In the case of `Cc1oc(=O)cc2c1CC(C)(C)C[C@H]1C[C@@]21C`, the result in assay [1] and in assay [2] was inactive.
As to `C[C@@H]1OC(=O)C2=C1CC(C)(C)C[C@H]1C[C@@]21C`, the result in assay [1] and in assay [2] was inactive.
Turning to `COC(=O)CC1=C(C(C)=O)CC(C)(C)C[C@H]2C[C@@]12C`, the result in assay [1] and in assay [2] was inactive.
As for `CC1(C)C=C2C(=CC(=O)[C@@]2(C)O)[C@]2(C)C[C@@H]2C1`, the result in assay [1] and in assay [2] was inactive.
With `CC1(C)C[C@H]2C[C@@]2(C)C2=CC(=O)[C@@](C)(O)[C@@H]2C1`, the outcome in assay [1] and in assay [2] was inactive.
For the compound `CC1(C)CC2=C(C(=O)O[C@]2(C)O)[C@]2(C)C[C@@H]2C1`, the outcome in assay [1] and in assay [2] was inactive.
